# Most compounds without a hit are left out; they make up all but 2.3% or so of the library.
# TRPC4 potent: TRPC4 (mouse) allosteric potentiation; Q9QUQ5; HEK293 TRPC4beta/mu-opioid, DAMGO EC20, Fluo-4 Ca2+ flux; stronger effect = higher value; B-score at 10 µM; hit rate 0.42% among 310,000; AID 2227;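 active means B-score of calcium response area above 5 SD of library B-scores, with initial fluorescence ratio within 5 SD of library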;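 further: B-score of integrated fluorescence ratio over time as area under calcium response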
# TRPC6 act: activates the mouse TRPC6 cation channel; HEK293-TRPC6 membrane potential dye fluorescence; stronger effect = higher value; B-score at 10 µM; hit rate 0.13% among 310,000; AID 2550;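 active means B-score of the integrated fluorescence ratio above library mean plus 3 SD, and starting fluorescence ratio within library mean plus 5 SD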;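 further: higher score means more depolarization so channel activation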
# Target sequence (Q61143 whole entry, looked up): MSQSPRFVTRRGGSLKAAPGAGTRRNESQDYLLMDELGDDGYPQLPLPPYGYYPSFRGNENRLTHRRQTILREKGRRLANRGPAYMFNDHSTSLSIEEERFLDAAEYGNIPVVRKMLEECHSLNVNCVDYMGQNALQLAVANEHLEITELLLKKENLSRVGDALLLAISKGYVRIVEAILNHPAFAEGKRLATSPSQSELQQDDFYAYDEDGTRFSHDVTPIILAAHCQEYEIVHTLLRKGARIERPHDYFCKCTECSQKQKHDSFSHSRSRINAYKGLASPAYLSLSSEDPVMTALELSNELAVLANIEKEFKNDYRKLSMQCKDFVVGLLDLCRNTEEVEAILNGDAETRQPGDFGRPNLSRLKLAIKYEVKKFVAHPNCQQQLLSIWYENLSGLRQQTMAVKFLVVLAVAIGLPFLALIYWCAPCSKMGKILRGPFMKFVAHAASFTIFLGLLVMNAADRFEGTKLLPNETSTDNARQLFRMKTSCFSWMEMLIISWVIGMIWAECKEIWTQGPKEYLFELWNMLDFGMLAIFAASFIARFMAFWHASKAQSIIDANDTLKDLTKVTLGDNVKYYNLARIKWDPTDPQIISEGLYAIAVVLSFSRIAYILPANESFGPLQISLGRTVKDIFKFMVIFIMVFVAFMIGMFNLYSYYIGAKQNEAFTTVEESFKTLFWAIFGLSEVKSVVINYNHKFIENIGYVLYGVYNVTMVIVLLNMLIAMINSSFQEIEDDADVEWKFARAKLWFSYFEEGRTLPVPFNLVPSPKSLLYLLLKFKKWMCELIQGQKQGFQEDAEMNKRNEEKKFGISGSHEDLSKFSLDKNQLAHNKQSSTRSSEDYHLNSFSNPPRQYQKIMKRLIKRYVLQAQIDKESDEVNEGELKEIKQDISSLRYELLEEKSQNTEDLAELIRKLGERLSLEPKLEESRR
# TRPC4 inh: inhibitors of mouse TRPC4 channel; HEK293 TRPC4beta/mu-opioid, DAMGO-evoked Fluo4 calcium flux; stronger effect = lower value; Q9QUQ5; hit rate 0.39% among 300,000; B-score at 10 µM;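 active means B-score over 3 SD under the library average, no early fluorescence shift, positive overall ratio signal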
#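 material = TRPC4beta/mu-opioid receptor HEK293 cell line | probe or stimulus = sequential submaximal and maximal DAMGO stimulation | compound dosing = one concentration per compound | measured by = Fluo4 Ca2+ flux fluorescence | evaluation = integrated fluorescence ratio relative to baseline, converted to per-well B score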
# TRPC6 inh: mouse TRPC6 channel inhibition | Q61143 | AID 2553 | hit rate 1.1% among 310,000 | HEK293-TRPC6, membrane potential dye, ACh-evoked depolarization; stronger effect = lower value | B-score at 10 µM;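 active means B-score under library mean minus 3 SD, initial fluorescence not abnormally high, positive integrated signal ratio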;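 further: B-score derived from integrated fluorescence ratio over the kinetic read; more negative B-score means stronger inhibition of depolarization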
# TRPC4 act: opens the mouse TRPC4 cation channel. Q9QUQ5. HEK293 TRPC4beta/mu-opioid, Fluo4 calcium fluorescence; stronger effect = higher value. B-score at 10 µM. hit rate 0.49% among 310,000. AID 2237;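 active means B-score above 5 SD of library B-scores, and initial fluorescence ratio not above library mean plus 5 SD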;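 further: positive B-score marks a calcium rise read as TRPC4 activation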
#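 Test system: HEK293 cells stably co-expressing mouse TRPC4beta and mu-opioid receptor | Schedule: Fluo4 dye loading 45 min at room temperature, 110 s recording | Measured by: Kinetic Fluo4 calcium fluorescence, 5 s baseline at 1 Hz | Evaluation: B score of integrated ratio | Controls: Buffer (low) and maximal DAMGO (high)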
# Numbers without * were called inactive; i = inactive; ! = not active in a repeat.
SMILES,TRPC4 potent,TRPC6 act,TRPC4 inh,TRPC6 inh,TRPC4 act
CCn1ccnc1CN1CCCC(C(=O)c2cc(Cl)ccc2OC)C1 (stereo unspecified),i,i,i,i,i
CN(C)C=C1C(=O)N(C2CCCCC2)C(=O)N(C2CCCCC2)C1=O,i,i,i,i,95*
Clc1cccc(C2NCCc3[nH]cnc32)c1 (stereo unspecified),i,i,i,i,50*
c1ccc(C(OCCN2CCNCC2)c2ccccc2)cc1,i,i,i,i,i
CN1CCN(c2nc(N(C)C)oc(=O)c2C#N)CC1,i,i,i,i,i
Clc1ccc(CCNCc2ccncc2)c(Cl)c1,i,i,i,i,50*
CCNC(=O)C1OC(n2cnc3c(N)ncnc32)C(O)C1O (stereo unspecified),i,i,i,i,53*
COc1ccc(CCN)cc1O,i,i,i,i,43*
O=[N+]([O-])c1ccc(N2CCNCC2)cc1NC1CC1,i,i,i,i,117*
O=C(c1ccc(Cl)cc1)C1CCCN(Cc2ccon2)C1 (stereo unspecified),i,i,i,i,i
O=C1NC(=O)N(c2ccc(Cl)cc2)C(=O)/C1=C\c1ccc(Sc2nc3ccccc3[nH]2)o1,i,i,i,i,i
O=[N+]([O-])c1cccc(NP(=O)(Oc2ccccc2)Oc2ccccc2)c1,i,i,i,i,i
CC[C@@H](CO)NC(=O)[C@@H]1C=C2c3cccc4c3c(cn4C)C[C@H]2N(C)C1,i,i,i,i,154*!
CCN1C[C@]2(COC)CC[C@H](OC)[C@@]34C5C[C@H]6C(=O)C5[C@](O)(C[C@H]6OC)[C@@](O)(C(OC)C23)[C@@H]14 (stereo partly specified),i,i,i,i,i
Cc1ccc(-n2c(C)cc(/C=C3/C(=O)NC(=O)N(Cc4ccco4)C3=O)c2C)cc1,i,i,i,i,i
CC1(C)CC(CCNCc2ccc3c(c2)OCO3)(Cc2ccccc2)CCO1 (stereo unspecified),i,i,i,i,60*
Cc1ccc2c(c1)C1CN(C)CCC1N2C(=O)c1cn(-c2ccccc2)nc1-c1ccccc1 (stereo unspecified),23*,i,i,i,i
CN(C)CCc1nc2ccccc2c(=O)n1-c1ccccc1,i,i,i,i,i
O=[N+]([O-])c1ccc(-[n+]2c(-c3ccccc3)cc(-c3ccccc3)cc2-c2ccccc2)cc1,i,i,i,i,i
NC1=Nc2ccccc2Oc2ccccc21,i,i,i,i,i
CC1CCCC(C)N1/N=C/c1c[nH]c2ccc(Br)cc12 (stereo unspecified),34*,i,i,i,i
CC(NC1=NCCS1)c1ccccc1 (stereo unspecified),i,i,i,i,i
Cc1ccccc1-n1c(C)cc(/C=C2/C(=O)NC(=O)N(Cc3ccco3)C2=O)c1C,i,i,-6*,i,i
C=CCN1CC[C@]23c4c5ccc(O)c4O[C@H]2/C(=N/NC(=O)c2ccccc2)CC[C@@]3(O)[C@H]1C5,i,i,i,i,49*
CC(C)Oc1ccc(CCN)cc1Cl,i,i,i,i,i
SMILES,TRPC4 potent,TRPC6 act,TRPC4 inh,TRPC6 inh,TRPC4 act
COC(=O)C1=CCCN(C)C1,i,i,i,i,99*
CSc1ccc(C(=O)C2CCCN(CCCn3cccn3)C2)cc1 (stereo unspecified),i,i,i,i,83*
CCCCCn1c(=O)c(C(=O)NC(C)c2ccccc2)c(O)c2ccccc21 (stereo unspecified),i,i,i,i,i
O=c1[nH]c(=S)[nH]c(O)c1/C=N/N1CCOCC1,i,i,i,i,i
Nc1cc(N2CCNCC2)ccc1[N+](=O)[O-],26*,i,i,i,77*
COc1ccc(CNCCc2ccc3c(c2)OCO3)cc1Br,i,i,i,i,107*
N=c1n(CCO)c2ccccc2n1Cc1ccccc1,i,i,-7*,i,i
O=c1[nH]c(=O)n(CCc2ccccc2)c(O)c1C=NC1CC1,14*,i,i,i,i
CN1CCN(Cc2nc3ccccc3n2C)CC1,11*,i,i,i,i
O=C(CCCc1ccccc1)NCCc1cnc[nH]1,i,i,i,i,143*
CN1CCN(Cc2cc3c(cc2[N+](=O)[O-])OCO3)CC1,i,i,i,i,i
COc1ccc(CCNCc2ccc(SC)cc2)cc1,i,i,i,i,101*
CCOC(C(=O)OCCC[N+](C)(CC)CC)(c1ccccc1)c1ccccc1,i,i,i,i,i
CC(C)Oc1cc(-n2c(=S)[nH]c3ccccc3c2=O)c(Cl)cc1Cl,12*,i,i,i,i
CNC(=S)N1CCN(CCN=Cc2c(O)n(-c3ccc(C)cc3)c(=S)[nH]c2=O)CC1,i,i,i,i,i
CN1CCCC(C(=O)c2ccc(Cl)cc2)C1 (stereo unspecified),i,i,-9*,i,126*
CCOC(=O)C1(CCOc2ccccc2)CCN(Cc2ccccc2OC)CC1,i,i,i,i,i
O=C(c1cccc(C(F)(F)F)c1)C1CCCN(Cc2ccccc2O)C1 (stereo unspecified),i,i,-9*,i,i
CCCOP(=O)(OCCC)C(NC(=O)c1ccccc1)=C(Cl)Cl,i,i,i,i,i
CN1C(=O)C2C[C@@]3(Br)c4ccccc4N(OOSc4ccccc4)[C@H]3N2C(=O)[C@@H]1Cc1ccccc1 (stereo partly specified),i,i,i,i,i
CN1C[C@H](CO)C[C@@H]2c3cccc4[nH]cc(c34)C[C@H]21,i,i,i,i,i
Cc1ccccc1C(O)(Cc1ccccc1)C1CN2CCC1CC2 (stereo unspecified),i,i,i,i,87*
CN1CCN(c2ccc([N+](=O)[O-])c(N3CCCCC3)c2)CC1,i,i,i,i,i
O=C1C2CCCN2C(c2ccncc2)N1c1ccc(Cl)c(Cl)c1 (stereo unspecified),11*,i,i,i,i
CCC(=NCCOc1ccc(Cl)cc1)c1c(O)n(C)c(=O)n(C)c1=O,i,i,i,i,i
C[C@@H](N)Cc1cnc[nH]1,i,i,i,i,197*
O=C1NC(=O)C(=Cc2ccc(-c3ccc(F)cc3O)o2)C(=O)N1,i,i,i,i,i
